Consider 16 molecules from ChEMBL document CHEMBL1153637, “Identification and optimisation of a novel series of pyrimidine based cyclooxygenase-2 (COX-2) inhibitors. Utilisation of a biotransformation approach” (Bioorg Med Chem Lett, 2009).

Active and inactive are the calls of the source. No cut-off for these calls is given here. Some results are limits rather than exact numbers.

Assay [1] concerns the target T1, Prostaglandin G/H synthase 1 (Homo sapiens, UniProt P23219). As to the kind of experiment: Inhibition of human COX1 expressed in african green monkey COS cells assessed as inhibition of arachidonic acid-stimulated PGE2 production by enzyme immunoassay. Format: cell-based.
The target in assay [2] is T2, Prostaglandin G/H synthase 2 (Homo sapiens, UniProt P35354).
T2 sequence (P35354 whole entry): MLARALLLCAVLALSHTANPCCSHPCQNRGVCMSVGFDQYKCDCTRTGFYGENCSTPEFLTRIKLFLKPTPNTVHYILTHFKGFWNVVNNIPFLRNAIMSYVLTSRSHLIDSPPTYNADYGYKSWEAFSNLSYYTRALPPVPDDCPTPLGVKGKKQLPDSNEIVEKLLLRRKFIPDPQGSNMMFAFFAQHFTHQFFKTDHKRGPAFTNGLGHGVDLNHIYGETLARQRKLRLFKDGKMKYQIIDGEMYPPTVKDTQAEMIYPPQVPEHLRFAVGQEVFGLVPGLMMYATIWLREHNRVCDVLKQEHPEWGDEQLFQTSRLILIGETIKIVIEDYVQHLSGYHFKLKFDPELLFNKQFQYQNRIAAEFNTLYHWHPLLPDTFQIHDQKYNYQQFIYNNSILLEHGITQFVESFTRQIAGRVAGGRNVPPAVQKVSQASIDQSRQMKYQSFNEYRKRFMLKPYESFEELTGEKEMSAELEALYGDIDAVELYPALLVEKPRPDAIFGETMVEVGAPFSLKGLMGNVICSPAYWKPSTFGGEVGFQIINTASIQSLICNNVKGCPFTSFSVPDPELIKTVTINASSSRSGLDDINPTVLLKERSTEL
As to the kind of experiment: Inhibition of human COX2 expressed in african green monkey COS cells assessed as inhibition of arachidonic acid-stimulated PGE2 production by enzyme immunoassay. Format: cell-based.

For a further assay, the species on record is Homo sapiens. Description: Selectivity ratio of IC50 for human COX1 to IC50 for human COX2. The gist of the method: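 Ratio of the COX-1 IC50 to the COX-2 IC50. Both IC50s are for inhibition of PGE2 production by COS cells stably expressing human COX-1 or human COX-2, after stimulation with arachidonic acid.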
The species named for the next assay is Rattus norvegicus. Description: Antiinflammatory activity in Freund's complete adjuvant-induced rat inflammatory pain model assessed as change in weight bearing ability on inflamed paw pretreated 1 hr before and measured 6 hrs after FCA challenge. Format: functional.
The target in assay [3] is T1, Prostaglandin G/H synthase 1. As to the kind of experiment: Inhibition of human COX1 expressed in african green monkey COS cells assessed as inhibition of arachidonic acid-stimulated PGE2 production upto 100 uM by enzyme immunoassay. Format: cell-based. In short, it runs like this: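 COS cells stably expressing human COX-1 were stimulated with arachidonic acid, and PGE2 production was measured. IC50 was taken as the concentration inhibiting PGE2 output.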

T1 sequence (P23219 whole entry): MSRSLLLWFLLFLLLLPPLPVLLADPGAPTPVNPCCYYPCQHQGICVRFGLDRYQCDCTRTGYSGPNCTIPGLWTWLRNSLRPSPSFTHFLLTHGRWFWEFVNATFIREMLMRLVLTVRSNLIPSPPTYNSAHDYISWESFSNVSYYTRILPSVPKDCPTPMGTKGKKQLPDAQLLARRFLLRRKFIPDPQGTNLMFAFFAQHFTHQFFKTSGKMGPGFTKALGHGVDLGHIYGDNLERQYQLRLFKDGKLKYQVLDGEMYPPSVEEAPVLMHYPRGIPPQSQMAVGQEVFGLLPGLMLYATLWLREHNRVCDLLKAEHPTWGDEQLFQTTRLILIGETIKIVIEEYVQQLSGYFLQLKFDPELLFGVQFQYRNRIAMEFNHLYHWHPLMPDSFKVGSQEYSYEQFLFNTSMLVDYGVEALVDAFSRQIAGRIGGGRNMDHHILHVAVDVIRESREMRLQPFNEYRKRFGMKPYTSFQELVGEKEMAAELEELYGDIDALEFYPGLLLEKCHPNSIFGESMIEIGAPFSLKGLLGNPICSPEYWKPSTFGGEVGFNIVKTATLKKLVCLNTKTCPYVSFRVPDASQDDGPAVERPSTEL

For orientation: IC50 means the point on the concentration scale where inhibition reaches its midpoint. In the case of `CC(C)c1ncc(-c2ccc(S(C)(=O)=O)cc2)c(-c2ccc(F)cc2)n1`, the IC50 in assay [1] amounted to 10000 nM; in assay [2], 1140 nM. In addition, the Ratio IC50 in the assay filed under Homo sapiens is 8.8.

For `CS(=O)(=O)c1ccc(-c2cnc(Cc3ccccc3O)nc2-c2ccc(F)cc2)cc1`, the IC50 in assay [2] was determined as 43 nM.

As for `CS(=O)(=O)c1ccc(-c2cnc(Cc3ccccc3)[n+]([O-])c2-c2ccc(F)cc2)cc1`, in assay [2], the IC50 was 717 nM.

With `Cn1cccc1Cc1ncc(-c2ccc(S(C)(=O)=O)cc2)c(-c2ccc(F)cc2)n1`, the IC50 in assay [1] came to 6540 nM; in assay [2] it was 23 nM. In the assay listed under Homo sapiens, the Ratio IC50 was 284.

The term ED50 denotes the midpoint of the dose-response relation. `CS(=O)(=O)c1ccc(-c2cnc(C(O)c3ccccc3)nc2-c2ccc(F)cc2)cc1` (configuration not stated): in the assay listed under Rattus norvegicus, the ED50 is 1.6 mg/kg. Also, the IC50 in assay [2] amounted to 57 nM. The outcome in assay [3] was inactive.

`CN(c1ccccc1)c1ncc(-c2ccc(S(C)(=O)=O)cc2)c(-c2ccc(F)cc2)n1`: the IC50 in assay [1] was determined as 4340 nM; in assay [2], 85 nM. Moreover, the Ratio IC50 in the assay filed under Homo sapiens was 51.

For the molecule `CS(=O)(=O)c1ccc(-c2cnc(Oc3ccccc3)nc2-c2ccc(F)cc2)cc1`, the figures for the IC50 in assay [1] and in assay [2] were more than 100000 nM and more than 4640 nM, respectively.

As to `CS(=O)(=O)c1ccc(-c2cnc(Nc3ccccc3)nc2-c2ccc(F)cc2)cc1`, the IC50 in assay [1] was more than 100000 nM; in assay [2] it was 56 nM. For the same molecule, the Ratio IC50 in the assay filed under Homo sapiens is more than 1780.

Turning to `CS(=O)(=O)c1ccc(-c2cnc(Cc3ccc(F)cc3F)nc2-c2ccc(F)cc2)cc1`, the half-maximal inhibitory concentration (IC50) was more than 52100 nM in assay [1] and 114 nM in assay [2]. Also, the Ratio IC50 in the assay filed under Homo sapiens was more than 457.

For `CS(=O)(=O)c1ccc(-c2cnc(CC3CCCCC3)nc2-c2ccc(F)cc2)cc1`, the IC50 in assay [1] was found to be 2970 nM; in assay [2], 12 nM. Moreover, the Ratio IC50 in the assay filed under Homo sapiens is 247.

For the molecule `CS(=O)(=O)c1ccc(-c2cnc(CCc3ccccc3)nc2-c2ccc(F)cc2)cc1`, the IC50 came to 29400 nM in assay [1] and 5260 nM in assay [2]. Moreover, the Ratio IC50 in the assay filed under Homo sapiens stood at 5.6.

As to `CS(=O)(=O)c1ccc(-c2cnc(Sc3ccccc3)nc2-c2ccc(F)cc2)cc1`, the IC50 in assay [1] was more than 100000 nM; in assay [2] it was more than 7200 nM.

Regarding `CS(=O)(=O)c1ccc(-c2cnc(Cc3ccccc3)nc2-c2ccc(F)cc2)cc1`, the IC50 is more than 34000 nM in assay [1] and 104 nM in assay [2]. In addition, the Ratio IC50 in the assay filed under Homo sapiens was more than 326.

Consider `CS(=O)(=O)c1ccc(-c2cnc(NCc3ccccc3)nc2-c2ccc(F)cc2)cc1`, for which the figures for the IC50 in assay [1] and in assay [2] were more than 100000 nM and 686 nM, respectively. In addition, the Ratio IC50 in the assay filed under Homo sapiens was more than 145.

In the case of `CS(=O)(=O)c1ccc(-c2cnc(Cc3ccc(F)cc3)nc2-c2ccc(F)cc2)cc1`, the IC50 in assay [1] is more than 100000 nM; in assay [2], 277 nM. The Ratio IC50 in the assay listed under Homo sapiens was more than 361.

In the case of `CS(=O)(=O)c1ccc(-c2cnc(Cc3ccccn3)nc2-c2ccc(F)cc2)cc1`, the values for the IC50 in assay [1] and in assay [2] were more than 100000 nM and 6320 nM, respectively. The Ratio IC50 in the assay listed under Homo sapiens is more than 16.
